Measured values published in ChEMBL document CHEMBL1148836, “3-Substituted-(5-arylfuran-2-ylcarbonyl)guanidines as NHE-1 inhibitors” (Bioorg Med Chem Lett, 2007).

Legend:
[1] = molecular target: Sodium/hydrogen exchanger 1 (Homo sapiens, UniProt P19634); experiment: Inhibition of human NHE1 expressed in PS120 cells; assay type: cell-based
Method in brief: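 PS120 variant cells selectively expressing human NHE-1. Inhibition measured as the effect on sodium-dependent pH recovery after imposed intracellular acidosis. IC50 values are means of three experiments.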

Heart [2] = experiment: Cardioprotective effect against ischemia reperfusion injury in rat heart assessed as recovery of rate pressure product at 10 uM; assay type: functional
Method in brief: (§1)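 Isolated rat heart ischemia/reperfusion model. Hearts exposed to 10 µM compound for 10 min before ischemia. Read-outs are recovery of contractile function as rate-pressure product (% RPP) and left ventricular end-diastolic pressure (mmHg), each compared with a vehicle group. Values are means, n = 3 or higher.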

Heart [3] = experiment: Cardioprotective effect against ischemia reperfusion injury in rat heart assessed as left ventricular end diastolic pressure at 10 uM; assay type: functional; method in brief: as §1
Rattus norvegicus = experiment: Cardioprotective effect against ischemia reperfusion injury in rat myocardial infarction model assessed as ratio of infarction size to area at risk at 0.1 mg/kg, iv; assay type: functional, Myocardium
Method in brief: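 Rat myocardial infarction model. Animals stabilized 20 min after left thoracotomy, then 45 min coronary artery occlusion and 90 min reperfusion. Compound given at 0.1 mg/kg as bolus intravenous injection 5 min before ischemia onset. Infarct size measured as a ratio to area at risk (IS/AAR, %), compared with vehicle. Means, n = 3 or higher.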

Sequence of Sodium/hydrogen exchanger 1 (P19634 whole entry): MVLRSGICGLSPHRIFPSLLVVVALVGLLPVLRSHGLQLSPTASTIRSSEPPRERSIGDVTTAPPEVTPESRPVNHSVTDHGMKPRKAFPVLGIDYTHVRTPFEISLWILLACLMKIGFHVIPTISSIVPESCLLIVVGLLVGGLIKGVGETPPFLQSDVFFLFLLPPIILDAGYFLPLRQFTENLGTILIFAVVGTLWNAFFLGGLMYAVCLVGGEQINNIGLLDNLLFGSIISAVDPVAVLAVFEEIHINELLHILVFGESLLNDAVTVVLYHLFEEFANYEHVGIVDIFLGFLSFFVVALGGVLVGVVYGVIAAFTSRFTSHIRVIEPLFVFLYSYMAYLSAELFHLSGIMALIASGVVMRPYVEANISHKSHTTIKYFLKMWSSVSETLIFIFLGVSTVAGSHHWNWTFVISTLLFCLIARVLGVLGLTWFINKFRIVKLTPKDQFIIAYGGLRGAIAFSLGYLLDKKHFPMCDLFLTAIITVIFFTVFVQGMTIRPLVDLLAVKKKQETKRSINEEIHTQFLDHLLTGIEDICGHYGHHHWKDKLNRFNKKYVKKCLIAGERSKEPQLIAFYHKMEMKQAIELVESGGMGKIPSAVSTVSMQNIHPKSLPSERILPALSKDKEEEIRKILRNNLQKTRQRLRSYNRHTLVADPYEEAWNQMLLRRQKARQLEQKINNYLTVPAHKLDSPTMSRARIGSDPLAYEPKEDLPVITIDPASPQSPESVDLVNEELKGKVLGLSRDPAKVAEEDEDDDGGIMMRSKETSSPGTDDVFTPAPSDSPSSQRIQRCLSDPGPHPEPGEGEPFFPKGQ

N=C(N)NC(=O)c1oc(-c2cccc(Cl)c2)cc1-n1cccc1 was tested, and the IC50 [1] was 3 µM.
NC(N)=NC(=O)c1oc(-c2ccccc2F)cc1N showed an Activity (Heart [2]) of 62%, an Activity (Heart [3]) of 20 mmHg and an IC50 [1] of 1.2 µM.
For COc1ccccc1-c1cc(N)c(C(=O)N=C(N)N)o1, the Activity (Heart [2]) was 30%, the Activity (Rattus norvegicus) was 55% and the Activity (Heart [3]) was 31 mmHg. It also gave an IC50 [1] of 0.15 µM.
For Cc1cccc(-c2cc(N)c(C(=O)NC(=N)N)o2)c1, the IC50 [1] was 0.77 µM.
For CC(=O)N(C)c1cc(-c2ccccc2)oc1C(=O)NC(=N)N, the IC50 [1] was > 30 µM.
NC(N)=NC(=O)c1oc(-c2cccc(Cl)c2)cc1N gave an Activity (Heart [2]) of 33%, an Activity (Rattus norvegicus) of 53% and an Activity (Heart [3]) of 27 mmHg. It also gave an IC50 [1] of 0.15 µM.
In the case of CC(=O)N(C)c1cc(-c2cc(Cl)ccc2Cl)oc1C(=O)N=C(N)N, the IC50 [1] is reported as > 30 µM.
With COc1ccc(Cl)cc1-c1cc(N(C)C(C)=O)c(C(=O)NC(=N)N)o1 the IC50 [1] was 33 µM.
Work on COc1ccc(F)cc1-c1cc(N)c(C(=O)NC(=N)N)o1 yielded an IC50 [1] of 0.12 µM.
For Cc1cc(-c2cc(F)ccc2F)oc1C(=O)N=C(N)N, the IC50 [1] was 0.13 µM.
Cc1ccc(C)c(-c2cc(N)c(C(=O)NC(=N)N)o2)c1 was tested, and the IC50 [1] was 0.072 µM.
With COc1ccc(Cl)cc1-c1cc(C)c(C(=O)N=C(N)N)o1 the Activity (Heart [2]) was 0.3%, the Activity (Heart [3]) was 34 mmHg and the IC50 [1] was 0.01 µM.
Work on COc1ccc(Cl)cc1-c1cc(N)c(C(=O)N=C(N)N)o1 yielded an Activity (Heart [2]) of 27%, an Activity (Heart [3]) of 29 mmHg and an IC50 [1] of 0.015 µM.
Work on CCc1cc(-c2cccc(Cl)c2)oc1C(=O)NC(=N)N yielded an IC50 [1] of 0.23 µM.
COc1ccc(Cl)cc1-c1cc(-c2ccccc2)c(C(=O)NC(=N)N)o1 was tested, and the IC50 [1] was 5.6 µM.
For CN(C)c1cc(-c2cccc(Cl)c2)oc1C(=O)N=C(N)N, the IC50 [1] was 0.12 µM.
For CC(=O)Nc1cc(-c2ccccc2)oc1C(=O)N=C(N)N, the IC50 [1] was 14 µM.
With CC(=O)Nc1cc(-c2cc(Cl)ccc2Cl)oc1C(=O)N=C(N)N the IC50 [1] was 6.2 µM.
Molecule COc1ccc(Cl)cc1-c1cc(NC(C)=O)c(C(=O)N=C(N)N)o1 has an IC50 [1] of 4.5 µM.
Work on CNc1cc(-c2cc(Cl)ccc2Cl)oc1C(=O)N=C(N)N yielded an IC50 [1] of 0.096 µM.
For N=C(N)NC(=O)c1oc(-c2cccc(Cl)c2)cc1N1CCCC1, the IC50 [1] was 5.1 µM.
Work on NC(N)=NC(=O)c1oc(-c2cccc(Cl)c2)cc1N1CCCCC1 yielded an IC50 [1] of 16 µM.
N=C(N)NC(=O)c1oc(-c2cc(F)ccc2F)cc1N showed an IC50 [1] of 0.41 µM.
In the case of NC(N)=NC(=O)c1oc(-c2cc(Cl)ccc2Cl)cc1N1CCCC1, the IC50 [1] is reported as 0.48 µM.
For NC(N)=NC(=O)c1oc(-c2cc(Cl)ccc2Cl)cc1N1CCCCC1, the IC50 [1] was 0.48 µM.
N=C(N)NC(=O)c1oc(-c2cc(Cl)ccc2Cl)cc1N showed an IC50 [1] of 0.008 µM.
In the case of CC(=O)N(C)c1cc(-c2cccc(Cl)c2)oc1C(=O)NC(=N)N, the IC50 [1] is reported as > 30 µM.
With CN(C)c1cc(-c2ccccc2)oc1C(=O)N=C(N)N the IC50 [1] was 0.12 µM.
CN(C)c1cc(-c2cc(Cl)ccc2Cl)oc1C(=O)NC(=N)N was tested, and the IC50 [1] was 0.009 µM.
With COc1ccc(Cl)cc1-c1cc(N(C)C)c(C(=O)N=C(N)N)o1 the Activity (Heart [2]) was 6.4%, the Activity (Heart [3]) was 40 mmHg and the IC50 [1] was 0.012 µM.
CNc1cc(-c2cccc(Cl)c2)oc1C(=O)N=C(N)N was tested, and the IC50 [1] was 0.82 µM.
In the case of Cc1cc(-c2cccc(Cl)c2)oc1C(=O)NC(=N)N, the IC50 [1] is reported as 0.024 µM.
In the case of CNc1cc(-c2ccccc2)oc1C(=O)N=C(N)N, the IC50 [1] is reported as 0.82 µM.
Cc1cc(-c2cc(Cl)ccc2Cl)oc1C(=O)NC(=N)N was tested, and the IC50 [1] was 0.016 µM.
N=C(N)NC(=O)c1oc(-c2ccccc2)cc1N was tested, and the IC50 [1] was 2.3 µM.
In the case of Cc1ccccc1-c1cc(N)c(C(=O)N=C(N)N)o1, the Activity (Heart [2]) is reported as 30%, the Activity (Rattus norvegicus) is reported as 47% and the Activity (Heart [3]) is reported as 28 mmHg. The IC50 [1] was 0.24 µM.
NC(N)=NC(=O)c1oc(-c2cccc(F)c2)cc1N was tested, and the Activity (Heart [2]) was 49%, the Activity (Heart [3]) was 25 mmHg and the IC50 [1] was 0.68 µM.
With CC(=O)Nc1cc(-c2cccc(Cl)c2)oc1C(=O)NC(=N)N the IC50 [1] was 14 µM.
CC(C)c1ccc(C(=O)N=C(N)N)cc1S(C)(=O)=O [CARIPORIDE] showed an Activity (Heart [2]) of 48%, an Activity (Rattus norvegicus) of 41% and an Activity (Heart [3]) of 24 mmHg.
